≈ marks a conversion by molar mass, not a printed value.
How the values were obtained:
[1] = Cytotoxicity against human 9KB cells treated as ethanol solution; assay type: functional; settings: read-out: ED50 (the source's name)
How it was run: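 Compound applied as an ethanol solution; activity read out as ED50 under the general screening protocol.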

L1210 [2] = assay: Antileukemic activity against mouse L1210 cells allografted in female CDF1 mouse assessed as change in body weight at 6.25 mg/kg, ip administered daily for 9 days as Klucel suspension starting 24 hrs after tumor inoculation; assay type: functional; settings: route intraperitoneal
How it was run: (§1)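 Ascitic fluid carrying L1210 cells was inoculated ip. Compound was given ip as a Klucel (hydroxypropylcellulose) suspension in nine daily doses, starting 24 h after inoculation. Body-weight difference (treated minus control) was recorded on day 5. Survival was scored as %T/C of mean survival time.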

L1210 [3] = assay: Antileukemic activity against mouse L1210 cells allografted in female CDF1 mouse assessed as change in body weight at 12.5 mg/kg, ip administered daily for 9 days as Klucel suspension starting 24 hrs after tumor inoculation; assay type: functional; settings: route intraperitoneal; how it was run: as §1
L1210 [4] = assay: Antileukemic activity against mouse L1210 cells allografted in female CDF1 mouse assessed as change in body weight at 3.13 mg/kg, ip administered daily for 9 days as Klucel suspension starting 24 hrs after tumor inoculation; assay type: functional; settings: route intraperitoneal; how it was run: as §1
L1210 [5] = assay: Antileukemic activity against mouse L1210 cells allografted in female CDF1 mouse assessed as host mean survival time at 12.5 mg/kg, ip administered daily for 9 days as Klucel suspension starting 24 hrs after tumor inoculation relative to control; assay type: functional; settings: route intraperitoneal
How it was run: (§2)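 L1210 leukemia given as an ascitic fluid cell inoculum, ip, to mice of the strain and sex in each line. Test material was given ip for nine daily doses starting 24 h after inoculation, in a Klucel (hydroxypropylcellulose) suspension. Read-out is mean survival time as %T/C versus controls, with >125 taken as significant.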

L1210 [6] = assay: Antileukemic activity against mouse L1210 cells allografted in female CDF1 mouse assessed as host mean survival time at 6.25 mg/kg, ip administered daily for 9 days as Klucel suspension starting 24 hrs after tumor inoculation relative to control; assay type: functional; settings: route intraperitoneal; how it was run: as §2
L1210 [7] = assay: Antileukemic activity against mouse L1210 cells allografted in female CDF1 mouse assessed as host mean survival time at 3.13 mg/kg, ip administered daily for 9 days as Klucel suspension starting 24 hrs after tumor inoculation relative to control; assay type: functional; settings: route intraperitoneal; how it was run: as §2
Mus musculus [8] = assay: Toxicity in male CDF1 mouse allografted with mouse P388 cells assessed as animal survival at 200 mg/kg, ip administered daily for 9 days as Klucel suspension starting 24 hrs after tumor inoculation; assay type: organism-based; set-up: dose 200 mg/kg, route intraperitoneal; settings: in vivo
How it was run: (§3)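 P-388 leukemia ascitic fluid inoculated ip. Compound given ip as a suspension in Klucel (hydroxypropylcellulose), once daily for nine doses beginning 24 h post-inoculation. Acute toxicity assessed as toxicity-day survivors per group. Survival was followed up to 30 days, with 30-day survival counted as "cure". Follows NCI screening protocols.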

Mus musculus [9] = assay: Toxicity in female BDF1 mouse allografted with mouse P388 cells assessed as animal survival at 1.56 mg/kg, ip administered daily for 9 days as Klucel suspension starting 24 hrs after tumor inoculation; assay type: organism-based; set-up: dose 1.56 mg/kg, route intraperitoneal; settings: in vivo; how it was run: as §3
Mus musculus [10] = assay: Toxicity in female BDF1 mouse allografted with mouse P388 cells assessed as animal survival at 0.78 mg/kg, ip administered daily for 9 days as Klucel suspension starting 24 hrs after tumor inoculation; assay type: organism-based; set-up: dose 0.78 mg/kg, route intraperitoneal; settings: in vivo; how it was run: as §3
P388 [11] = assay: Antitumor activity against mouse P388 cells allografted in female CDF1 mouse assessed as disease cures by measuring 30-days host survival at 3.13 mg/kg, ip administered daily for 9 days as Klucel suspension starting 24 hrs after tumor inoculation relative to control; assay type: functional; settings: route intraperitoneal
How it was run: (§4)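 P388 leukemia given as an ascitic fluid cell inoculum, ip, to mice of the strain and sex in each line. Nine daily ip doses were given in a Klucel (hydroxypropylcellulose) suspension, starting 24 h after inoculation. Read-out is median survival time as %T/C, with >125 taken as significant; a "cure" means 30-day survival.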

P388 [12] = assay: Antitumor activity against mouse P388 cells allografted in female CDF1 mouse assessed as disease cures by measuring 30-days host survival at 12.5 mg/kg, ip administered daily for 9 days as Klucel suspension starting 24 hrs after tumor inoculation relative to control; assay type: functional; settings: route intraperitoneal; how it was run: as §4
P388 [13] = assay: Antitumor activity against mouse P388 cells allografted in male CDF1 mouse assessed as disease cures by measuring 30-days host survival at 50 mg/kg, ip administered daily for 9 days as Klucel suspension starting 24 hrs after tumor inoculation relative to control; assay type: functional; settings: route intraperitoneal; how it was run: as §4
P388 [14] = assay: Antitumor activity against mouse P388 cells allografted in female BDF1 mouse assessed as disease cures by measuring 30-days host survival at 1.56 mg/kg, ip administered daily for 9 days as Klucel suspension starting 24 hrs after tumor inoculation relative to control; assay type: functional; settings: route intraperitoneal; how it was run: as §4
P388 [15] = assay: Antitumor activity against mouse P388 cells allografted in female BDF1 mouse assessed as disease cures by measuring 30-days host survival at 0.78 mg/kg, ip administered daily for 9 days as Klucel suspension starting 24 hrs after tumor inoculation relative to control; assay type: functional; settings: route intraperitoneal; how it was run: as §4
Mus musculus [16] = assay: Toxicity in female CDF1 mouse allografted with mouse P388 cells assessed as animal survival at 6.25 mg/kg, ip administered daily for 9 days as Klucel suspension starting 24 hrs after tumor inoculation; assay type: organism-based; set-up: dose 6.25 mg/kg, route intraperitoneal; settings: in vivo; how it was run: as §3
Mus musculus [17] = assay: Toxicity in female CDF1 mouse allografted with mouse P388 cells assessed as animal survival at 3.13 mg/kg, ip administered daily for 9 days as Klucel suspension starting 24 hrs after tumor inoculation; assay type: organism-based; set-up: dose 3.13 mg/kg, route intraperitoneal; settings: in vivo; how it was run: as §3
Mus musculus [18] = assay: Toxicity in female CDF1 mouse allografted with mouse P388 cells assessed as animal survival at 12.5 mg/kg, ip administered daily for 9 days as Klucel suspension starting 24 hrs after tumor inoculation; assay type: organism-based; set-up: dose 12.5 mg/kg, route intraperitoneal; settings: in vivo; how it was run: as §3
Mus musculus [19] = assay: Toxicity in male CDF1 mouse allografted with mouse P388 cells assessed as animal survival at 100 mg/kg, ip administered daily for 9 days as Klucel suspension starting 24 hrs after tumor inoculation; assay type: organism-based; set-up: dose 100 mg/kg, route intraperitoneal; settings: in vivo; how it was run: as §3
Mus musculus [20] = assay: Toxicity in female CDF1 mouse allografted with mouse L1210 cells assessed as animal survival at 6.25 mg/kg, ip administered daily for 9 days as Klucel suspension starting 24 hrs after tumor inoculation measured on fifth day; assay type: organism-based; set-up: dose 6.25 mg/kg, route intraperitoneal; settings: in vivo
How it was run: (§5)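 L1210 leukemia passaged as ascitic fluid and inoculated ip. Test agent given ip as a Klucel (hydroxypropylcellulose) suspension, nine daily doses starting 24 h after tumor inoculation. Acute toxicity read as toxicity-day survivors per group (out of 6), recorded on day 5. Animal weight difference T − C was also recorded. Follows NCI screening protocols.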

Mus musculus [21] = assay: Toxicity in female CDF1 mouse allografted with mouse L1210 cells assessed as animal survival at 3.13 mg/kg, ip administered daily for 9 days as Klucel suspension starting 24 hrs after tumor inoculation measured on fifth day; assay type: organism-based; set-up: dose 3.13 mg/kg, route intraperitoneal; settings: in vivo; how it was run: as §5
P388 [22] = assay: Antitumor activity against mouse P388 cells allografted in male CDF1 mouse assessed as change in body weight at 25 mg/kg, ip administered daily for 9 days as Klucel suspension starting 24 hrs after tumor inoculation; assay type: functional; settings: route intraperitoneal
How it was run: (§6)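 Ascitic fluid carrying P388 cells was inoculated ip. Compound was given ip in nine daily doses, starting 24 h after inoculation, in Klucel (hydroxypropylcellulose) suspension or in saline with Tween-80. Body-weight difference (treated minus control) was recorded on day 5. Survival was scored as %T/C of median survival time, and 30-day survival counted as cure.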

P388 [23] = assay: Antitumor activity against mouse P388 cells allografted in male CDF1 mouse assessed as change in body weight at 50 mg/kg, ip administered daily for 9 days as Klucel suspension starting 24 hrs after tumor inoculation; assay type: functional; settings: route intraperitoneal; how it was run: as §6
P388 [24] = assay: Antitumor activity against mouse P388 cells allografted in male CDF1 mouse assessed as change in body weight at 100 mg/kg, ip administered daily for 9 days as Klucel suspension starting 24 hrs after tumor inoculation; assay type: functional; settings: route intraperitoneal; how it was run: as §6
P388 [25] = assay: Antitumor activity against mouse P388 cells allografted in female CDF1 mouse assessed as change in body weight at 12.5 mg/kg, ip administered daily for 9 days as Klucel suspension starting 24 hrs after tumor inoculation; assay type: functional; settings: route intraperitoneal; how it was run: as §6
P388 [26] = assay: Antitumor activity against mouse P388 cells allografted in female CDF1 mouse assessed as change in body weight at 3.13 mg/kg, ip administered daily for 9 days as Klucel suspension starting 24 hrs after tumor inoculation; assay type: functional; settings: route intraperitoneal; how it was run: as §6
P388 [27] = assay: Antitumor activity against mouse P388 cells allografted in female CDF1 mouse assessed as change in body weight at 6.25 mg/kg, ip administered daily for 9 days as Klucel suspension starting 24 hrs after tumor inoculation; assay type: functional; settings: route intraperitoneal; how it was run: as §6
P388 [28] = assay: Antitumor activity against mouse P388 cells allografted in male CDF1 mouse assessed as change in body weight at 200 mg/kg, ip administered daily for 9 days as Klucel suspension starting 24 hrs after tumor inoculation; assay type: functional; settings: route intraperitoneal; how it was run: as §6
P388 [29] = assay: Antitumor activity against mouse P388 cells allografted in female BDF1 mouse assessed as change in body weight at 1.56 mg/kg, ip administered daily for 9 days as Klucel suspension starting 24 hrs after tumor inoculation; assay type: functional; settings: route intraperitoneal; how it was run: as §6
P388 [30] = assay: Antitumor activity against mouse P388 cells allografted in female BDF1 mouse assessed as change in body weight at 0.78 mg/kg, ip administered daily for 9 days as Klucel suspension starting 24 hrs after tumor inoculation; assay type: functional; settings: route intraperitoneal; how it was run: as §6
P388 [31] = assay: Antitumor activity against mouse P388 cells allografted in female CDF1 mouse assessed as disease cures by measuring 30-days host survival at 6.25 mg/kg, ip administered daily for 9 days as Klucel suspension starting 24 hrs after tumor inoculation relative to control; assay type: functional; settings: route intraperitoneal; how it was run: as §4

`CNC(=O)OCc1c(COC(=O)NC)c(-c2ccc(F)cc2)n2c1CCC2` showed an EC50 [1] of 0.22 µg/mL (≈ 0.586 µM), an Activity (L1210 [2]) of 0.1 g and an Activity (L1210 [3]) of 0.1 g. The Activity (L1210 [4]) was 1.1 g, the T/C (L1210 [5]) was 118% and the T/C (L1210 [6]) was 107%. For the same compound, the T/C (L1210 [7]) was 115%, the Activity (Mus musculus [8]) was “Toxic” and the Activity (Mus musculus [9]) was “Non-toxic”. For the same compound, the Activity (Mus musculus [10]) was “Non-toxic”, the T/C (P388 [11]) was 171% and the T/C (P388 [12]) was 153%. It also gave a T/C (P388 [13]) of 48%, a T/C (P388 [14]) of 122% and a T/C (P388 [15]) of 146%. The Activity (Mus musculus [16]) was “Non-toxic”, the Activity (Mus musculus [17]) was “Non-toxic” and the Activity (Mus musculus [18]) was “Non-toxic”. The Activity (Mus musculus [19]) was “Toxic”, the Activity (Mus musculus [20]) was “Non-toxic” and the Activity (Mus musculus [21]) was “Non-toxic”. For the same compound, the Activity (P388 [22]) was -2 g, the Activity (P388 [23]) was -3.4 g and the Activity (P388 [24]) was -1.5 g. The Activity (P388 [25]) was -3.3 g, the Activity (P388 [26]) was -0.3 g and the Activity (P388 [27]) was -1 g. For the same compound, the Activity (P388 [28]) was -1.5 g, the Activity (P388 [29]) was 0 g and the Activity (P388 [30]) was 0.9 g. It also gave a T/C (P388 [31]) of 145%.

Source: ChEMBL document CHEMBL3244396, “Synthesis and antileukemic activity of 5-substituted 2,3-dihydro-6,7-bis(hydroxymethyl)-1H-pyrrolizine diesters” (J Med Chem, 1977)
